The source made the active and inactive calls.
Assays:
[1] = organism: Rattus norvegicus; assay: Antiinflammatory activity against mycobacterial adjuvant-induced arthritis in rat; assay type: functional, organism-based
[2] = tested on: Rattus norvegicus; assay: Analgesic activity against po dosed yeast-induced inflamed foot Sprague-Dawley rat model assessed as increase in pain threshold in inflamed paw measured after 2 hrs; assay type: functional
[3] = tested on: Mus musculus; assay: Analgesic activity in po dosed CF-1 mouse assessed as reduction in phenylquinone-induced writhing responses administered 15 mins prior to phenylquinone challenge; assay type: functional
[4] = Retardation factor of the compound using benzene-ethyl acetate at ratio of 1:1 as solvent system by thin layer chromatography; assay type: physicochemical
[5] = tested on: Mus musculus; assay: Analgesic activity in CF-1 mouse assessed as reduction in phenylquinone-induced writhing responses at 200 mg/kg, po administered 15 mins prior to phenylquinone challenge; assay type: functional
Method in brief: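 Fifteen min later they received 0.25 mL ip of 0.02% 2-phenyl-1,4-benzoquinone in 19:1 water-ethanol. Writhes were counted for 5 min starting 10 min after the injection, and % protection was calculated versus vehicle controls.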

[6] = Retardation factor of the compound using benzene-triethylamine at ratio of 9:1 as solvent system by thin layer chromatography; assay type: physicochemical
[7] = tested on: Rattus norvegicus; assay: Analgesic activity in po dosed Sprague-Dawley rat by tail flick assay; assay type: functional
[8] = Acute toxicity in po dosed CF-1S mouse assessed as mortality measured for 5 days; assay type: organism-based; conditions: in vivo
Method in brief: (§1)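 Male and female CF-1S mice (17-25 g) received the compound suspended in gum acacia solution, orally or intraperitoneally, in groups of six to ten per dose level. Mortality was followed for 24 h after ip dosing and for 5 days after oral dosing. LD50 was calculated by the Miller-Tainter method.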

[9] = Acute toxicity in ip dosed CF-1S mouse assessed as mortality measured for 24 hrs; assay type: organism-based; conditions: in vivo; method in brief: as §1
[10] = Rattus norvegicus, Sprague-Dawley, po, 2 h, read-out: ED50
[11] = Mus musculus, CF-1, po, read-out: ED50

SMILES | Activity [1] | ED50 [2, 10] | ED50 [3, 11] | other results
O=C(/N=C1\NC2(CCCCO2)CCS1)c1cccc(F)c1 (stereo not given) | inactive | 1.3 mg/kg | 9.2 mg/kg | 
NC1=NC2(CCCO2)CCS1.O=C(O)/C=C\C(=O)O (racemic) | inactive | 4 mg/kg | 15 mg/kg | 
O=C(/N=C1\NC2(CCCCO2)CCS1)c1ccccc1 (stereo not given) | inactive | 2.6 mg/kg | 5 mg/kg | 
Cc1cc(C)c(C(=O)/N=C2\NC3(CCCCO3)CCS2)c(C)c1 (stereo not given) | inactive | > 200 mg/kg | > 200 mg/kg | 
O=C(/N=C1\NC2(CCCCO2)CCS1)Nc1ccccc1 (racemic) |  | > 200 mg/kg | > 200 mg/kg | 
Cl.c1ccc(C2=NC3(CCCCO3)CCS2)cc1 (racemic) |  | > 200 mg/kg | > 200 mg/kg | 
CCC(=O)O[C@](Cc1ccccc1)(c1ccccc1)[C@H](C)CN(C)C [PROPOXYPHENE] |  | 60 mg/kg | 48 mg/kg | 
Cl.O=C(/C=C/c1ccccc1)/N=C1\NC2(CCCCO2)CCS1 (stereo not given) | inactive | 2.5 mg/kg | 17 mg/kg | 
c1ccc(/N=C2\NC3(CCCCO3)CCS2)cc1 (racemic) |  | > 100 mg/kg | > 200 mg/kg | Rf [4]: 0.45
COc1ccc(C(=O)/N=C2\NC3(CCCCO3)CCS2)cc1OC (stereo not given) | inactive | 4.5 mg/kg | 200 mg/kg | inhibition in vivo at 200 mg/kg [5]: -75%
CC(=O)N(Cc1ccccc1)C1=NC2(CCCCO2)CCS1 (stereo not given) |  |  |  | Rf [4]: 0.37
c1ccc(CNC2=NC3(CCCCO3)CCS2)cc1 (racemic) | inactive | > 100 mg/kg | > 200 mg/kg | Rf [6]: 0.5; Rf [4]: 0.15
NC1=NC2(CCCCC2)CCS1.O=C(O)/C=C\C(=O)O | inactive | 19 mg/kg | 6.6 mg/kg | ED50 [7]: > 50 mg/kg
O=C(/N=C1\NC2(CCCCO2)CCS1)c1ccc(F)cc1 (stereo in doubt; 33) [listing 1 of 2 here] |  |  |  | ED50 [7]: 22.3 mg/kg; LD50 at 120 h [8]: 630 mg/kg; ED50 [2]: 2 mg/kg; LD50 at 24 h [9]: 1370 mg/kg; ED50 [3]: 49 mg/kg
CC1(C(=O)/N=C2\NC3(CCCCO3)CCS2)CCCCC1 (stereo not given) | inactive | 16 mg/kg | > 200 mg/kg | 
O=C(/N=C1\NCCCS1)c1ccc(F)cc1 | inactive | > 200 mg/kg | > 100 mg/kg | Rf [4]: 0.36
O=C(/N=C1\NC2(CCCCO2)CCS1)c1ccc(Br)cc1 (stereo not given) | inactive | 3.2 mg/kg | > 200 mg/kg | 
NC1=NC2(CCCCO2)CCC1.O=C(O)/C=C\C(=O)O (racemic) |  | > 50 mg/kg | > 200 mg/kg | 
O=C(/N=C1\NC2(CCCCO2)CCS1)c1ccc(F)cc1 (single isomer, unassigned; (-)) |  | 1.8 mg/kg |  | ED50 [3]: 28 mg/kg
O=C(/N=C1\NC2(CCCCO2)CCS1)c1ccc(F)cc1 (single isomer, unassigned; (+)) [listing 1 of 2 here] | inactive |  |  | 
O=C(/N=C1\NC2(CCCCO2)CCS1)c1ccc([N+](=O)[O-])cc1 (stereo not given) | inactive | 0.9 mg/kg | 28 mg/kg | 
O=C(/N=C1\NC2(CCCCO2)CCS1)c1ccc(Cl)cc1 (stereo not given) | inactive | 2.4 mg/kg | 1.1 mg/kg | 
O=C(/N=C1\NC2(CCCCO2)CCS1)c1cccc(C(F)(F)F)c1 (stereo not given) | inactive | 11 mg/kg | > 200 mg/kg | 
NC1=NC2(CCCCO2)CCS1.O=C(O)/C=C\C(=O)O (racemic) | inactive | 0.6 mg/kg | 3.6 mg/kg | ED50 [7]: 12 mg/kg; LD50 at 120 h [8]: 120 mg/kg; LD50 at 24 h [9]: 33 mg/kg
CC1CCCC2(CCSC(N)=N2)O1.O=C(O)/C=C\C(=O)O (stereo not given) |  | 3.2 mg/kg | 25 mg/kg | 
COc1cccc(OC)c1C(=O)/N=C1\NC2(CCCCO2)CCS1 (stereo not given) | inactive | > 200 mg/kg | > 200 mg/kg | 
Cl.O=C(/N=C1\NC2(CCCO2)CCS1)c1ccc(F)cc1 (stereo not given) | inactive | 2 mg/kg | 14.8 mg/kg | 

SMILES | Activity [1] | ED50 [2, 10] | ED50 [3, 11] | other results
O=C(/N=C1\NC2(CCCCO2)CCS1)c1ccc(F)cc1 (stereo in doubt; 33) [listing 2 of 2 here] | inactive |  |  | 
O=C(/N=C1\NC2(CCCCO2)CCS1)c1ccccc1O (stereo not given) | inactive | > 200 mg/kg | > 200 mg/kg | 
O=C(/N=C1\NC2(CCCCO2)CCS1)c1cccc2ccccc12 (stereo not given) |  | 28 mg/kg | > 200 mg/kg | 
CNC1=NC2(CCCCO2)CCS1 (racemic) | inactive | 21 mg/kg | 52 mg/kg | 
CCCCC1C(=O)N(c2ccccc2)N(c2ccccc2)C1=O [PHENYLBUTAZONE] |  | 25 mg/kg | 45 mg/kg | 
COc1ccc2c(c1)c(CC(=O)O)c(C)n2C(=O)c1ccc(Cl)cc1 [INDOMETHACIN] |  | 1.2 mg/kg | 8.8 mg/kg | 
NC1=NC2(CCCC(c3ccccc3)O2)CCS1.O=C(O)/C=C\C(=O)O (stereo not given) |  | > 200 mg/kg | 64 mg/kg | 
O=C(/N=C1\NC2(CCCCO2)CCS1)c1ccc(F)cc1 (single isomer, unassigned; (+)) [listing 2 of 2 here] |  |  |  | ED50 [3]: 8.8 mg/kg
N#Cc1ccc(C(=O)/N=C2\NC3(CCCCO3)CCS2)cc1 (stereo not given) | inactive | 1 mg/kg | 60 mg/kg | 
COc1cc(C(=O)/N=C2\NC3(CCCCO3)CCS2)cc(OC)c1OC (stereo not given) | inactive | > 200 mg/kg | > 200 mg/kg | 
CC(C)(C)C(=O)/N=C1\NC2(CCCCO2)CCS1 (stereo not given) | inactive | 29 mg/kg | 200 mg/kg | inhibition in vivo at 200 mg/kg [5]: -53%
S=C(/N=C1\NC2(CCCCO2)CCS1)Nc1ccccc1 (racemic) | inactive | > 200 mg/kg | 200 mg/kg | inhibition in vivo at 200 mg/kg [5]: -48%
O=C(/N=C1\SCCCN1C(=O)c1ccc(F)cc1)c1ccc(F)cc1 |  |  |  | Rf [4]: 0.5
O=C(/N=C1\NC2(CCCCO2)CCS1)c1cccc([N+](=O)[O-])c1 (stereo not given) | inactive | 8.2 mg/kg | > 200 mg/kg | 
CC(=O)/N=C1\NC2(CCCCO2)CCS1 (stereo not given) | inactive | 1.9 mg/kg | 3.1 mg/kg | 
O=C(/N=C1\NC2(CCCCO2)CCS1)C12CC3CC(CC(C3)C1)C2 (stereo not given) | inactive | 14 mg/kg | > 200 mg/kg | 
COc1ccc(C(=O)/N=C2\NC3(CCCCO3)CCS2)cc1 (stereo not given) | inactive | 6 mg/kg | 62 mg/kg | 
O=C(/N=C1\NC2(CCCCC2)CCS1)c1ccc(F)cc1 | inactive | > 100 mg/kg | > 200 mg/kg | 
O=C1c2ccccc2C(=O)N1C1=NC2(CCCCO2)CCS1 (racemic) | inactive | 7 mg/kg | 14.8 mg/kg | 
O=C(/N=C1\NC2(CCCCO2)CCS1)c1ccco1 (stereo not given) | inactive |  | 42 mg/kg | 
O=C(/N=C1\NC2(CCCCO2)CCS1)c1cccs1 (stereo not given) | inactive | 3.8 mg/kg | 48 mg/kg | 
COc1ccc2c3c1O[C@H]1[C@@H](O)C=C[C@H]4[C@@H](C2)N(C)CC[C@@]341.COc1ccc2c3c1O[C@H]1[C@@H](O)C=C[C@H]4[C@@H](C2)N(C)CC[C@@]341.O.O=P(O)(O)O.O=P(O)(O)O [CODEINE PHOSPHATE] |  | 40 mg/kg | 18 mg/kg | 
CN1CC[C@]23c4c5ccc(O)c4O[C@H]2[C@@H](O)C=C[C@H]3[C@H]1C5.CN1CC[C@]23c4c5ccc(O)c4O[C@H]2[C@@H](O)C=C[C@H]3[C@H]1C5.O=S(=O)(O)O |  | 25 mg/kg | 4.8 mg/kg | ED50 [7]: 29.3 mg/kg
Cc1ccc(C(=O)/N=C2\NC3(CCCCO3)CCS2)cc1 (stereo not given) | inactive | 0.9 mg/kg | 60 mg/kg | ED50 [7]: > 25 mg/kg; LD50 at 120 h [8]: 1120 mg/kg; LD50 at 24 h [9]: > 400 mg/kg
CC(=O)Oc1ccccc1C(=O)O [ASPIRIN] |  | 50 mg/kg | 82 mg/kg | 
O=C(/N=C1\NC2(CCCCO2)CCS1)c1ccccc1Cl (stereo not given) | inactive |  | > 200 mg/kg | 

Source: ChEMBL document CHEMBL3244273, “Analgesic activity of novel spiro heterocycles. 2-Amino-7-oxa-3-thia-1-azaspiro[5,5]undec-1-enes and related compounds” (J Med Chem, 1978)
